Test results reported in ChEMBL document CHEMBL2163280 (J Med Chem, 2012).
The source made the active and inactive calls. The rule behind the calls is not given here.

Legend:
[1] = Metabolic stability in rat liver microsomes assessed as unchanged parent compound at 10 uM after 60 mins; type: ADME, Microsome; details: read-out: Stability
hERG (KCNH2) = hERG (KCNH2) (Homo sapiens, UniProt Q12809); experiment: Inhibition of human recombinant ERG expressed in HEK293 cells at 10 uM by fluorescence-based membrane potential analysis; type: cell-based; details: HEK293 cells expressing human recombinant ERG
Method in brief: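 HEK293 cells stably expressing recombinant human hERG, read in a fluorescence-based membrane potential assay. Test compound at 10 μM, compared with a negative control.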

[2] = Metabolic stability in human liver microsomes assessed as unchanged parent compound at 10 uM after 60 mins; type: ADME, Microsome; details: read-out: Stability
Method in brief: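 Test article incubated with human liver microsomes at 1 μM and 10 μM; aliquots taken at 0, 15, 30 and 60 min and analysed by LC-MS/MS for remaining unchanged parent drug.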

CYP3A4 [3] = biological target: T1, CYP3A4 (Homo sapiens, UniProt P08684); experiment: Inhibition of human liver microsome CYP3A4 using midazolam as substrate assessed as residual activity at 10 uM; type: ADME; details: human liver microsomes, probe midazolam, read-out: Activity
Method in brief: (§1)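 Human liver microsomes in a high-throughput multiple-CYP assay covering CYP1A2, 2B6, 2C9, 2C19, 2D6 and 3A4. Test compound at 1 and 10 μM; isoform activity expressed as % of control.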

CYP2D6 [4] = biological target: T2, CYP2D6 (Homo sapiens, UniProt P10635); experiment: Inhibition of human liver microsome CYP2D6 using bufuralol as substrate assessed as residual activity at 1 uM; type: ADME; details: human liver microsomes, probe bufuralol, read-out: Activity; method in brief: as §1
[5] = biological target: T3, Neuronal acetylcholine receptors; alpha-3/beta-4, alpha-5, beta-2 (Homo sapiens) (UniProt P17787+P30926+P32297+P30532); experiment: Agonist activity at alpha3beta4alpha5beta2 nACHR in human SH-SY5Y cells at 10 uM by 86Rb+ efflux assay; type: functional, cell-based
CYP2C19 [6] = biological target: T4, CYP2C19 (Homo sapiens, UniProt P33261); experiment: Inhibition of human liver microsome CYP2C19 using mephenytoin as substrate assessed as residual activity at 10 uM; type: ADME; details: human liver microsomes, probe mephenytoin, read-out: Activity; method in brief: as §1
[7] = Binding affinity to rat forebrain alpha7* nACHR at 10 uM
[8] = Inhibition of sigma receptor at 10 uM
[9] = Inhibition of histamine receptor at 10 uM
[10] = Plasma protein binding in human at 0.1 to 10 uM by equilibrium dialysis; type: ADME, cell-free; details: read-out: PPB (converted)
Method in brief: (§2)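 Equilibrium dialysis against human or mouse plasma, with test compound at 0, 0.1, 1 and 10 μM; results expressed as mean percentage of compound bound to plasma proteins.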

Mus musculus [11] = experiment: Antidepressant activity in BALB/cJ mouse assessed as reduction in immobility at 5 mg/kg, ip measured after 30 mins post drug administration by forced swim test; type: functional, organism-based; design: dose 5 mg/kg
Method in brief: (§3)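 Male BALB/cJ mice aged 8–10 weeks; drug given in injectable water by IP injection at 10 mL/kg. Thirty minutes later each mouse was placed in a glass cylinder of water at 23±1 °C, 12 cm deep. Immobility (floating) was scored over a 6 min trial. n = 9–10/group; ANOVA followed by Fisher's PLSD versus vehicle.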

Liver microsomes [12] = experiment: Drug metabolism in rat liver microsomes assessed as unchanged parent compound at 1 to 10 uM; type: ADME, Microsome; details: TDE = time-dependent effect
CYP3A4 [13] = biological target: T1, CYP3A4; experiment: Inhibition of human liver microsome CYP3A4 using testosterone as substrate assessed as residual activity at 10 uM; type: ADME; details: human liver microsomes, probe testosterone, read-out: Activity; method in brief: as §1
CYP1A2 [14] = biological target: T5, CYP1A2 (Homo sapiens, UniProt P05177); experiment: Inhibition of human liver microsome CYP1A2 using phenacetin as substrate assessed as residual activity at 10 uM; type: ADME; details: human liver microsomes, probe phenacetin, read-out: Activity; method in brief: as §1
CYP2B6 [15] = biological target: T6, CYP2B6 (Homo sapiens, UniProt P20813); experiment: Inhibition of human liver microsome CYP2B6 using bupropion as substrate assessed as residual activity at 10 uM; type: ADME; details: human liver microsomes, probe bupropion, read-out: Activity; method in brief: as §1
[16] = Plasma protein binding in mouse at 0.1 to 10 uM by equilibrium dialysis; type: ADME, cell-free; details: read-out: PPB (converted); method in brief: as §2
CYP2C9 [17] = biological target: T7, CYP2C9 (Homo sapiens, UniProt P11712); experiment: Inhibition of human liver microsome CYP2C9 using diclofenac as substrate assessed as residual activity at 1 uM; type: ADME; details: human liver microsomes, probe diclofenac, read-out: Activity; method in brief: as §1
[18] = biological target: T3, Neuronal acetylcholine receptors; alpha-3/beta-4, alpha-5, beta-2 (Homo sapiens); experiment: Inhibition of alpha3beta4alpha5beta2 nACHR in human SH-SY5Y cells at 10 uM by 86Rb+ efflux assay; type: cell-based
[19] = Inhibition of serotonin receptor at 10 uM
CYP3A4 [20] = biological target: T1, CYP3A4; experiment: Inhibition of human liver microsome CYP3A4 using testosterone as substrate assessed as residual activity at 1 uM; type: ADME; details: human liver microsomes, probe testosterone, read-out: Activity; method in brief: as §1
CYP2B6 [21] = biological target: T6, CYP2B6; experiment: Inhibition of human liver microsome CYP2B6 using bupropion as a substrate assessed as residual activity at 1 uM; type: ADME; details: human liver microsomes, probe bupropion, read-out: Activity; method in brief: as §1
[22] = biological target: Neuronal acetylcholine receptor; alpha4/beta4 (Rattus norvegicus, UniProt P09483+P12392); experiment: Displacement of [3H]epibatidine from rat alpha4beta4 nACHR; type: protein-complex assay
[23] = Inhibition of dopamine receptor at 10 uM
[24] = biological target: Neuronal acetylcholine receptor; alpha2/beta4 (Rattus norvegicus, UniProt P12389+P12392); experiment: Displacement of [3H]epibatidine from rat alpha2beta4 nACHR; type: protein-complex assay
CYP2D6 [25] = biological target: T2, CYP2D6; experiment: Inhibition of human liver microsome CYP2D6 using […] as substrate assessed as residual activity at 10 uM; type: ADME; details: human liver microsomes, probe burfuralol, read-out: Activity; method in brief: as §1
[26] = biological target: Acetylcholine receptor; alpha1/beta1/delta/gamma (Homo sapiens) (UniProt P02708+P07510+P11230+Q07001); experiment: Agonist activity at alpha1betagammadelta nACHR in human TE671/RD cells by 86Rb+ efflux assay; type: functional, cell-based
CYP3A4 [27] = biological target: T1, CYP3A4; experiment: Inhibition of human liver microsome CYP3A4 using midazolam as substrate assessed as residual activity at 1 uM; type: ADME; details: human liver microsomes, probe midazolam, read-out: Activity; method in brief: as §1
[28] = Inhibition of adrenergic receptor at 10 uM
CYP2C19 [29] = biological target: T4, CYP2C19; experiment: Inhibition of human liver microsome CYP2C19 using mephenytoin as substrate assessed as residual activity at 1 uM; type: ADME; details: human liver microsomes, probe mephenytoin, read-out: Activity; method in brief: as §1
[30] = biological target: Neuronal acetylcholine receptor subunit alpha-7 (Rattus norvegicus, UniProt Q05941); experiment: Binding affinity to rat alpha7 nACHR […]
[31] = Inhibition of opioid receptor at 10 uM
Mus musculus [32] = experiment: Antidepressant activity in BALB/cJ mouse assessed as reduction in immobility at 1 mg/kg, ip measured after 30 mins post drug administration by forced swim test; type: functional, organism-based; design: dose 1 mg/kg; method in brief: as §3
Mus musculus [33] = experiment: Antidepressant activity in BALB/cJ mouse assessed as reduction in immobility at 5 mg/kg, po measured after 30 mins post drug administration by forced swim test; type: functional, organism-based; design: dose 5 mg/kg
Method in brief: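 Male BALB/cJ mice aged 8–10 weeks; drug given in injectable water by oral gavage at 10 mL/kg. Thirty minutes later each mouse was placed in water at 23±1 °C, 12 cm deep. Immobility time was recorded over a 6 min trial. n = 9–10/group; ANOVA followed by Fisher's PLSD.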

[34] = Metabolic stability in rat liver microsomes assessed as unchanged parent compound at 1 uM after 60 mins; type: ADME, Microsome; details: read-out: Stability
CYP1A2 [35] = biological target: T5, CYP1A2; experiment: Inhibition of human liver microsome CYP1A2 using phenacetin as substrate assessed as residual activity at 1 uM; type: ADME; details: human liver microsomes, probe phenacetin, read-out: Activity; method in brief: as §1
[36] = biological target: Neuronal acetylcholine receptor; alpha3/beta2 (Rattus norvegicus, UniProt P04757+P12390); experiment: Displacement of [3H]epibatidine from rat alpha3beta2 nACHR; type: protein-complex assay
CYP2C9 [37] = biological target: T7, CYP2C9; experiment: Inhibition of human liver microsome CYP2C9 using diclofenac as substrate assessed as residual activity at 10 uM; type: ADME; details: human liver microsomes, probe diclofenac, read-out: Activity; method in brief: as §1
[38] = Inhibition of GABA receptor at 10 uM
[39] = Displacement of [3H]epibatidine from rat forebrain alpha4beta2* nACHR
[40] = Metabolic stability in human liver microsomes assessed as unchanged parent compound at 1 uM after 60 mins; type: ADME, Microsome; details: read-out: Stability
Method in brief: (§4)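 Test article incubated with human liver microsomes at 1 and 10 μM. Samples taken at 0, 15, 30 and 60 min, and parent remaining quantified by LC-MS/MS.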

Liver microsomes [41] = experiment: Drug metabolism in human liver microsomes assessed as unchanged parent compound at 1 to 10 uM; type: ADME, Microsome; details: TDE = time-dependent effect; method in brief: as §4
[42] = Inhibition of muscarinic receptor at 10 uM
[43] = biological target: Neuronal acetylcholine receptor; alpha4/beta2 (Rattus norvegicus) (UniProt P09483+P12390); experiment: Displacement of [3H]epibatidine from rat alpha4beta2 nACHR at 10 uM; type: protein-complex assay
[44] = biological target: Neuronal acetylcholine receptor; alpha4/beta4 (Rattus norvegicus) (UniProt P09483+P12392); experiment: Displacement of [3H]epibatidine from rat alpha4beta4 nACHR at 10 uM; type: protein-complex assay
[45] = biological target: Neuronal acetylcholine receptor; alpha3/beta4 (Rattus norvegicus) (UniProt P04757+P12392); experiment: Displacement of [3H]epibatidine from rat alpha3beta4 nACHR at 10 uM; type: protein-complex assay
Rattus norvegicus = organism: Rattus norvegicus; experiment: Displacement of [3H]epibatidine from rat forebrain alpha4beta2* nACHR at 10 uM
[46] = tested on: Neuronal acetylcholine receptor alpha2/beta2 rat; experiment: Displacement of [3H]epibatidine from rat alpha2beta2 nACHR at 10 uM
[47] = biological target: Neuronal acetylcholine receptor; alpha3/beta2 (Rattus norvegicus) (UniProt P04757+P12390); experiment: Displacement of [3H]epibatidine from rat alpha3beta2 nACHR at 10 uM; type: protein-complex assay
[48] = biological target: Neuronal acetylcholine receptor; alpha2/beta4 (Rattus norvegicus) (UniProt P12389+P12392); experiment: Displacement of [3H]epibatidine from rat alpha2beta4 nACHR at 10 uM; type: protein-complex assay
[49] = biological target: Neuronal acetylcholine receptor; alpha3/beta4 (Rattus norvegicus, UniProt P04757+P12392); experiment: Displacement of [3H]epibatidine from rat alpha3beta4 nACHR; type: protein-complex assay

T3 sequence (P17787 whole entry, looked up): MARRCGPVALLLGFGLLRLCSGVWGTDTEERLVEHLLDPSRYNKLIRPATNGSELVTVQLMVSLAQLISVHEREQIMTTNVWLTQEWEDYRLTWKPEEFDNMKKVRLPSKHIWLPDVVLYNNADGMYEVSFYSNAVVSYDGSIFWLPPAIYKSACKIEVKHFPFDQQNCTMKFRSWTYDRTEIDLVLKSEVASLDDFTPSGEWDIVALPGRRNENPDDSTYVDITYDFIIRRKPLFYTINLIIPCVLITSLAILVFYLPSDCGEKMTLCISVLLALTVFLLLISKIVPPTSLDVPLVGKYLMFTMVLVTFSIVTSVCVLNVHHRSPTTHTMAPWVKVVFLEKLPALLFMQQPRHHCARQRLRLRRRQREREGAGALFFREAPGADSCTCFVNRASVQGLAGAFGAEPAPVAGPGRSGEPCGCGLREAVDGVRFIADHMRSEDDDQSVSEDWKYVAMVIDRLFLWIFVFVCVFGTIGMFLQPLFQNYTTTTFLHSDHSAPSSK
T3 sequence (P30532 whole entry, looked up): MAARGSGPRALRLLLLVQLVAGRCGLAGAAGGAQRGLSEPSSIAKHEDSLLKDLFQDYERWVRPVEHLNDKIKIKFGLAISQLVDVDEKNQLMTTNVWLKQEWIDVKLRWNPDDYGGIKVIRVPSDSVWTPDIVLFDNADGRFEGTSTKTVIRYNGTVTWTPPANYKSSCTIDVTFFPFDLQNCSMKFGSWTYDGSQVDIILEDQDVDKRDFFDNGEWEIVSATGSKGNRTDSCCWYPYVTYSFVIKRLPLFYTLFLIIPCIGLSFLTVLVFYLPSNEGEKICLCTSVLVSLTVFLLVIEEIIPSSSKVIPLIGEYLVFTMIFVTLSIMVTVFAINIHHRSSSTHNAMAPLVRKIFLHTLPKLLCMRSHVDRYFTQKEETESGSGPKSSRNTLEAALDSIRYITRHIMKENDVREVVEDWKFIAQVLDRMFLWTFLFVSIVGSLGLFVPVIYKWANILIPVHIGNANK
T3 sequence (P30926 whole entry, looked up): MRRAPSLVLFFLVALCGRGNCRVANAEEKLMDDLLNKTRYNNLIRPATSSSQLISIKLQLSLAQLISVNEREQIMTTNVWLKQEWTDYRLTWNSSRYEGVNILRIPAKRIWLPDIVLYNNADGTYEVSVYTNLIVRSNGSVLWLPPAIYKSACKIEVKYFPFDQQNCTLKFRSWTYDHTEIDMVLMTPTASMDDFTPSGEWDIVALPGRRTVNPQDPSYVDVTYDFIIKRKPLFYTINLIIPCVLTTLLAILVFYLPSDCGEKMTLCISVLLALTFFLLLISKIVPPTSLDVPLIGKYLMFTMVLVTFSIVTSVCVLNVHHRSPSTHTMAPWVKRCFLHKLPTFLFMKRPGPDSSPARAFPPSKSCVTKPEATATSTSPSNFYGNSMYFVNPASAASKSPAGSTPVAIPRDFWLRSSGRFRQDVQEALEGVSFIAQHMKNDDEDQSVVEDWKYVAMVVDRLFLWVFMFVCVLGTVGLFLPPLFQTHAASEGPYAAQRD
T3 sequence (P32297 whole entry, looked up): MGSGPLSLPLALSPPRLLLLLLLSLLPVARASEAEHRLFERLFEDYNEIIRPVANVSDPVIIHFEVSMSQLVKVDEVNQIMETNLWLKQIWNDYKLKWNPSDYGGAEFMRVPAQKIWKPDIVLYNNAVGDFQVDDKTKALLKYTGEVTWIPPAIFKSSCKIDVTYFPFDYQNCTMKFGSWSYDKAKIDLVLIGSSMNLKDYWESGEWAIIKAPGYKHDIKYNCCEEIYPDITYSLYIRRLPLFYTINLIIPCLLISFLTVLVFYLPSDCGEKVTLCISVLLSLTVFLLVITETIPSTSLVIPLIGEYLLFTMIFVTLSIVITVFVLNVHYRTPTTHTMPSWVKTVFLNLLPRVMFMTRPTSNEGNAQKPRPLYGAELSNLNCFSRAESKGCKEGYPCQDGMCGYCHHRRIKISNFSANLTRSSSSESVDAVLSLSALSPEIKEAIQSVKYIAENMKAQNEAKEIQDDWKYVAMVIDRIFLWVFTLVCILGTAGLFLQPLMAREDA
T1 sequence (P08684 whole entry, canonical isoform): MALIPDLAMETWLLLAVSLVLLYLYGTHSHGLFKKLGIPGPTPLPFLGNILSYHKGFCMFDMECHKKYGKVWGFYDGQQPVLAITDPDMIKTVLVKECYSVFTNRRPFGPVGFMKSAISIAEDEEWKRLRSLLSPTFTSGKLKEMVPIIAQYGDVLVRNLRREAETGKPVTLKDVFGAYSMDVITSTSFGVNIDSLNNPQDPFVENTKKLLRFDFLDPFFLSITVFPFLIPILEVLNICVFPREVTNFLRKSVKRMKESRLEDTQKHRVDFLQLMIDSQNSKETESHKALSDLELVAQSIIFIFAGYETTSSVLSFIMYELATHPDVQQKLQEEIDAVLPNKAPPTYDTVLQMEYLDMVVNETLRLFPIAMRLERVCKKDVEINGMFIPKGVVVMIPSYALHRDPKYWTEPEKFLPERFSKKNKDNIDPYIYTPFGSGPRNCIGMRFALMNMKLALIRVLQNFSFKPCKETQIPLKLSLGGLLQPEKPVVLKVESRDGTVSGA
T6 sequence (P20813 whole entry): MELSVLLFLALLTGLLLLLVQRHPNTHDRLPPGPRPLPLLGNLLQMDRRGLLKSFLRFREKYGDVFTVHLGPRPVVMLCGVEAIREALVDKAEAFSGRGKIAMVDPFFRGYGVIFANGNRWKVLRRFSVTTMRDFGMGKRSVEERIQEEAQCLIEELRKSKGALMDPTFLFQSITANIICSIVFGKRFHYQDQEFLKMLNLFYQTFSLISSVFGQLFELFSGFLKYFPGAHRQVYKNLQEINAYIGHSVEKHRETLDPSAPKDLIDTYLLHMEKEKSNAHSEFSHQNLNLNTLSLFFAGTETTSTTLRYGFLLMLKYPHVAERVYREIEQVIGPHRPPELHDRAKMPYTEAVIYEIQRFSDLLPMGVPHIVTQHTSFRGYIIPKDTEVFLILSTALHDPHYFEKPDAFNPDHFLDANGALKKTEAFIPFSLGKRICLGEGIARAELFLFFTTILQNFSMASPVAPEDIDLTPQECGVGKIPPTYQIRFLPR
Neuronal acetylcholine receptor subunit alpha-7, sequence (Q05941 whole entry): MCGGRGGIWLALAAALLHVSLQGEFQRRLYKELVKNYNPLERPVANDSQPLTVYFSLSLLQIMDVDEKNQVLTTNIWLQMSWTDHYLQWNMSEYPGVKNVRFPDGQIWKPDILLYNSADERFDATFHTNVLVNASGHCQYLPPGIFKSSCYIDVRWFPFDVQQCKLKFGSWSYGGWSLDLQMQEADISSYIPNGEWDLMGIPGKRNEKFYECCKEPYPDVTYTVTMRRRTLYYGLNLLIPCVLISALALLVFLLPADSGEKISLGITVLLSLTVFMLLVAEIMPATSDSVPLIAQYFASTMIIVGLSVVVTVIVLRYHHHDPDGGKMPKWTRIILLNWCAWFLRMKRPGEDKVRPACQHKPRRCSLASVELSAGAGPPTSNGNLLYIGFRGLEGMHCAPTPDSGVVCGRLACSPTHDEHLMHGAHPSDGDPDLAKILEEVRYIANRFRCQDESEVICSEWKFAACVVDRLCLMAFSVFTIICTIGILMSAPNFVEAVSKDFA
T7 sequence (P11712 whole entry): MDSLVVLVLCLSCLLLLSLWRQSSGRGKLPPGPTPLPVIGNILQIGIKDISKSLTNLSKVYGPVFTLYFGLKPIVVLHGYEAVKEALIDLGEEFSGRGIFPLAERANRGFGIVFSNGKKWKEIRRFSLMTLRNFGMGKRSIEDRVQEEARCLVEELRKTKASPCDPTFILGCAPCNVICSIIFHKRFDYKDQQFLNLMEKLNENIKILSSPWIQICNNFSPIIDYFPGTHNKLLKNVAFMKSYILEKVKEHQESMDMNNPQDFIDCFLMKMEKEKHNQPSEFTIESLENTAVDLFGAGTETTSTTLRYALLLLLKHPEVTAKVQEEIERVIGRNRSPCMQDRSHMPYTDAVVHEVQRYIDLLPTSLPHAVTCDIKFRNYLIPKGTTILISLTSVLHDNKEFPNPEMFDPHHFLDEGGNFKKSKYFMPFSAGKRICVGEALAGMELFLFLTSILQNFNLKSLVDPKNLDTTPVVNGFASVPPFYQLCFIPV
T4 sequence (P33261 whole entry): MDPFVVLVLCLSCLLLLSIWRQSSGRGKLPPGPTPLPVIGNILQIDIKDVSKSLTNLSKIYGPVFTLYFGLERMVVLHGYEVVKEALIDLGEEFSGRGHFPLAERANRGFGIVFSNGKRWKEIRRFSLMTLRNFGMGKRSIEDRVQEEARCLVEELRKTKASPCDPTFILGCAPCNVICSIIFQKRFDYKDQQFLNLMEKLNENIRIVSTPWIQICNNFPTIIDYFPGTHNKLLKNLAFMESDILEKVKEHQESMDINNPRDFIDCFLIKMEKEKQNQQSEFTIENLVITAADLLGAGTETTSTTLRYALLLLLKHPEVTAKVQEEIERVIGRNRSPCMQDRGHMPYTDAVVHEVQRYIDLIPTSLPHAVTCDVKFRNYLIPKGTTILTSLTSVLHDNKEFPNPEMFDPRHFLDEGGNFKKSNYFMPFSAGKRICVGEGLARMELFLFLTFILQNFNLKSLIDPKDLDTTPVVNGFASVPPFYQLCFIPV
T2 sequence (P10635 whole entry): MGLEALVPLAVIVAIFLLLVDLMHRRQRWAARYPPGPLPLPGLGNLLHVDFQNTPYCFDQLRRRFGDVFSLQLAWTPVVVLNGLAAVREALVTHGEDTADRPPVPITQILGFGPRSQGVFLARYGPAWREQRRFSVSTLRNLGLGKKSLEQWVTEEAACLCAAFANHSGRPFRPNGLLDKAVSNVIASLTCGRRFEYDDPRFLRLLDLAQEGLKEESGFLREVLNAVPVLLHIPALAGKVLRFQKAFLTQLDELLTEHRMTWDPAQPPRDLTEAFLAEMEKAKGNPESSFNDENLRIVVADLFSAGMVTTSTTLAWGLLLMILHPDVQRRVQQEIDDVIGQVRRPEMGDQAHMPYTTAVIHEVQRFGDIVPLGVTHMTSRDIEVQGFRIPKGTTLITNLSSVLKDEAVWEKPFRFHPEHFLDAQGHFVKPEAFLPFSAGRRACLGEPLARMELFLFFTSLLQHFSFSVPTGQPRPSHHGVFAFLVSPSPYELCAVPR

## Cc1cc(OC[C@@H]2CCN2)on1
[1]
  remaining at 1 h, 10 µM: 73.7%
hERG (KCNH2)
  inhibition at 10 µM: 0%
[2]
  remaining at 1 h, 10 µM: 67.2%
CYP3A4 [3]
  activity at 10 µM: < 70%
CYP2D6 [4]
  activity at 1 µM: < 70%
[5]
  Efficacy: 120%
CYP2C19 [6]
  activity at 10 µM: < 70%
[7]
  Ki: 6790 nM
[8]
  inhibition: > 50%
[9]
  inhibition: > 50%
[10]
  fraction unbound at up to 10 µM: 0.918
Mus musculus [11]
  Activity: Active
Liver microsomes [12]
  Drug metabolism: tde
CYP3A4 [13]
  activity at 10 µM: < 70%
CYP1A2 [14]
  activity at 10 µM: < 70%
CYP2B6 [15]
  activity at 10 µM: < 70%
[16]
  fraction unbound at up to 10 µM: 0.871
CYP2C9 [17]
  activity at 1 µM: < 70%
[18]
  Efficacy: > 70%
[19]
  inhibition: > 50%
CYP3A4 [20]
  activity at 1 µM: < 70%
CYP2B6 [21]
  activity at 1 µM: < 70%
[22]
  Ki: 86 nM
[23]
  inhibition: > 50%
[24]
  Ki: 311 nM
CYP2D6 [25]
  activity at 10 µM: < 70%
[26]
  Activity: inactive
CYP3A4 [27]
  activity at 1 µM: < 70%
[28]
  inhibition: > 50%
CYP2C19 [29]
  activity at 1 µM: < 70%
[30]
  Ki: 2890 nM
[31]
  inhibition: > 50%
Mus musculus [32]
  Activity: Active
Mus musculus [33]
  Activity: Active
[34]
  remaining at 1 h, 1 µM: 67.5%
CYP1A2 [35]
  activity at 1 µM: < 70%
[36]
  Ki: 8.7 nM
CYP2C9 [37]
  activity at 10 µM: < 70%
[38]
  inhibition: > 50%
[39]
  Ki: 12 nM
[40]
  remaining at 1 h, 1 µM: 53.4%
Liver microsomes [41]
  Drug metabolism: tde
[42]
  inhibition: > 50%

## c1c(OC[C@@H]2CCN2)noc1COCC1CC1
[43]
  Activity: < 50%
[44]
  Activity: < 50%
[45]
  Activity: < 50%
[26]
  Activity: inactive
Rattus norvegicus
  Activity: < 50%
[46]
  Activity: < 50%
[47]
  Activity: < 50%
[48]
  Activity: < 50%

## c1cnc2cc3c(cc2n1)[C@@H]1CNC[C@H]3C1 [VARENICLINE]
[5]
  Efficacy: 110%
[49]
  Ki: 86 nM
[22]
  Ki: 110 nM
[26]
  Activity: inactive
[30]
  Ki: 125 nM

## c1ccc(OCc2cc(OC[C@@H]3CCCN3)on2)cc1
[26]
  Activity: inactive

## COCc1cc(OC[C@@H]2CCN2)no1
Rattus norvegicus
  Activity: < 50%
[48]
  Activity: < 50%
